Measurements reported in publication PMC6246805 (SLAS discovery : advancing life sciences R & D, 2018).
Where a name gives a salt, the structure may show the parent alone.

How the values were obtained:
[1] = molecular target: T1, aerobactin synthetase IucA (Klebsiella pneumoniae, UniProt A0A1A9TA96); type: biochemical, hypervirulent K. pneumoniae hvKP1; details: for inhibition of IucA in pilot screen and follow-up: pilot screen of 4,400 bioactives, enzyme-initiated protocol; for effect of increasing IucA concentration on apparent potency: 20, 200, or 2,000 nM IucA; for effect of increasing IucA concentration on apparent potency / effect of 1 h pre-incubation with IucA on apparent potency: MG assay; for effect of 1 h pre-incubation with IucA on apparent potency: compared to reactions without pre-incubation
IucA [2] = test: Fluorescence-based thermal shift assay; type: binding, hypervirulent K. pneumoniae hvKP1; details: substrates ATP (1.5 mM) and citrate (1.5 mM)
Method in brief: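 Purified IucA (10 μg per sample) with 5× SYPRO Orange, in the more concentrated buffer used for substrate runs: 50 mM HEPES, 150 mM NaCl, 0.2 mM TCEP, pH 7.5. ATP and citrate were each at 1.5 mM. Samples were heated from 25 to 99 °C over 45 min in a real-time PCR instrument, reading fluorescence (ex 545/em 568 nm) every 0.5 °C. TM was taken as the maximum of the first derivative of the melt curve.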

IucA [3] = details: read-out: KM for IucA; cited from earlier work
[4] = molecular target: T1, aerobactin synthetase IucA; test: Orthogonal luminescence; type: biochemical, hypervirulent K. pneumoniae hvKP1; details: 30 min pre-incubation, substrate-initiated
[5] = ref PubChem database; cited from earlier work
bacterial IspE kinase = details: cited from earlier work
human RAD51 recombinase = details: cited from earlier work
RecA = details: cited from earlier work

In the case of `O=C(O)c1cc[c]([Hg][Cl])cc1` [4-chloromercuribenzoic acid, reference compound], the “inhibition of IucA in pilot screen and follow-up” value (“inhibition of IucA” below) [1] is reported as “identified in the initial screen”.

For `Nc1ncnc2c1ncn2[C@@H]1O[C@H](COP(=O)(O)OP(=O)([O-])OP(=O)([O-])O)[C@@H](O)[C@H]1O.[Na+].[Na+]` [ATP, adenosine triphosphate disodium salt hydrate], the “shift in the melting temperature (TM) of IucA” value (IucA [2]) is listed as “+2–5 °C” and the Km (IucA [3]) is listed as 130 ± 30 µM.

With `CC1=NN(c2nc(-c3ccc(Cl)cc3)cs2)C(=O)/C1=C\c1ccc2c(c1)OCO2` [CB02] the “effect of increasing IucA concentration on apparent potency” value [1] was “apparent potency was reduced”, the “effect of 1 h pre-incubation with IucA on apparent potency” value [1] was “increased apparent potency” and the “dose-dependent activity, primary substrate-initiated MG assay” value ([1]; purchased compounds, substrate-initiated protocol) was “highest potency”. For the same compound, the “dose-dependent activity, secondary luminescence assay” value [4] was “most potent dose-dependent activity” and the “reported active in unique PubChem bioassays” value [5] was 2 out of 8.

In the case of `COc1ccc(-n2c(-c3cccnc3)nc3ccccc3c2=O)cc1` [CB04], the “inhibition of IspE kinase” value (bacterial IspE kinase) is given as “potent inhibitors”.

In the case of `O=c1c2ccccc2nc(-c2cccnc2)n1-c1ccc(Br)cc1` [CB05], the “inhibition of IspE kinase” value (bacterial IspE kinase) is listed as “potent inhibitors”.

For `O=c1c2ccccc2nc(/C=C/c2cccnc2)n1Cc1ccccc1` [CB06], the “effect of increasing IucA concentration on apparent potency” value [1] is given as “apparent potency was reduced”, the “effect of 1 h pre-incubation with IucA on apparent potency” value [1] is given as “increased apparent potency” and the “inhibition of human RAD51 recombinase” value (human RAD51 recombinase) is given as “inhibitor”. The “inhibition of E. coli RecA” value (RecA) was “did not inhibit”.

With `O=c1c2ccccc2[se]n1-c1ccccc1` [Ebselen, reference compound] the “inhibition of IucA” value [1] was “identified as an inhibitor”.

With `O=C([O-])c1ccccc1-c1c2cc(Br)c(=O)cc-2oc2[c]([Hg+])c([O-])c(Br)cc12.[Na+].[Na+].[OH-]` [Merbromin, reference compound] the “inhibition of IucA” value [1] was “identified in the initial screen”.

In the case of `O=C(O)CC(O)(CC(=O)O)C(=O)O` [citrate, sodium citrate tribasic dihydrate], the Km (IucA [3]) is listed as 180 ± 30 µM.

With `CC(=O)[O][Hg][c]1ccccc1` [phenylmercuric acetate, reference compound] the “inhibition of IucA” value [1] was “identified in the initial screen”.

For `C[CH2][Hg][S]c1ccccc1C(=O)[O-].[Na+]` [thiomersal, reference compound], the “inhibition of IucA” value [1] was “identified in the initial screen”.
